Among the data in the RNAGym collection of RNA variant scans (doi:10.1126/science.aae0568) are yeast fitness values, retold here.

This sample holds only a part of the variants without activity.

Sequences and labels used below:
B1: tRNA (parent)
chain: GUUCCGUUGGCGUAAUGGUAACGCGUCUCCCUCCUAAGGAGAAGACUGCGGGUUCGAGUCCCGUACGGAACG

In the series the parent is B1. The experiment in a line: yeast fitness relative to wild type (ratio to wild type); higher = fitter; tRNA-Arg(CCU), competitive growth, 37 C, YPD. A digest of the protocol: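 For this measurement, the tRNA-Arg(CCU) gene was varied by chemical synthesis at a 3% per-site mutation rate across 69 sites, and each variant was placed at the native genomic locus in Saccharomyces cerevisiae. The pooled strains went through a 24-hour competition in YPD at 37°C in six parallel replicates, with amplicons from start and end populations read by 100-nucleotide paired-end sequencing. Darwinian fitness relative to wild type followed from the change in each genotype's frequency. Genotypes needed ≥ 100 starting reads, and estimates < 0.5 were set to 0.5.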
For GUUCCGUUGGCGUAUUGGUUACGCGUCUCCCUCCUAAGGAGAAGACUGCGGGUUCCAGUCCCGUACGGAACG [A15U A20U G56C], the yeast fitness was not above 0.5. The result for GUUCCGUUGGCGUAAUGGUAACGCGUCUCCCUCCUAAGGAGAAGACUGCGGGUUAGUGUCCCGUAUGGAACG [C55A A57U C66U] reads 0.574. As for GUUCCGUUGCCGUAAUGGUAACGGGUCUCCCUCCUAAGGAGAAGACUGCGGGUUAGAGUCCCGUACGGAACG [G10C C24G C55A], the yeast fitness was not above 0.5. The result for GUUAGGUUGGCGUAAUGGUAACGCGUCUCCCUCCUAAGGAGAAGACUGCGGGUUCGAGUUCUGUACGGAACG [C4A C5G C60U C62U] reads not above 0.5.

GUUCGGUUGGCGUAAUGGUAACGCGUCUCCCUCCUAAGGACAAGACUGCGGGUACGAGUCCCGUACGGAACG [C5G G41C U54A]: the yeast fitness was not above 0.5.

As for GUUGCGUUGGCGUAAUGGUAACGCGUCUCCCUCCUAAGGAGAAGGCUGCGGGUUCGAGUCCAGUACGGAACG [C4G A45G C62A], the yeast fitness amounted to 0.554. The result for GUUCCGUUGGCGUAAUCGUAACGCGUCUCCCUCCUAAGGAGAAGACUGAGGGUUCGAGUCCCGUACGGAACG [G17C C49A] reads 0.571. The result for GUUCCGUUGGUGUAAUGGUUACGUGUCUCCCUCCUAAAGAGAAGACUGAGGGUUCGAGUCCCGUACGGAUCG [C11U A20U C24U G38A C49A A70U] reads not above 0.5; that for GUUCCGUUGGCGUAAUGGUAACGCGUCUCCCUCCUAAGGAAAAGUCUGCGGGUUCGAGUCCCGUACGGAACG [G41A A45U], 1.01; that for GUUCCGUUGGCCUAAUGGUAACGCGUCUCCCUCCUAAGGAGAAGACUGCGGGUUCGAGUCCGGUCCGGAACG [G12C C62G A65C], not above 0.5. Under GUUCCGUUGGCGUAAUGGUAACGCGUCUCCCUCCUAAGGAGAAGACUGCGGGUUCGAGUCGCGCACGGAACG [C61G U64C] stands 0.579; under GUACCGUUGGCGUACUGGUAACGCGUCUCCCUCCUAAGGAGAAGACUGCGGGUUCGAGUCCCGUAUGGAACG [U3A A15C C66U], 0.659; under GUUCCGUAGGCGUAUUGGUAACGCGUGUCCCUCCUGAGGAGAAGACUGCGGGUUCGAGUCCCGUACGGAACG [U8A A15U C27G A36G], 0.569. On to GUUCCGUUGGCGUAGUGGUAACGCGUCUCGCUCCUAAGGAGAAGACUGCGGGUUCGAGUCCGGUACGGAACG [A15G C30G C62G], for which the yeast fitness is not above 0.5.

As for GUUUCGUUGGCGUAAUGGUAACGCGUCUCCCUCCUAAGGAGCAGACUGCGGGUUCGAGUCCCGUACGGUACG [C4U A42C A69U], the yeast fitness stood at 0.633. For GUUCCGUGGGCGUUAUGGUAACGCGUCUCCCUCCUAAGGAGAAGACUGCAGGUUCGUGUCCCGUACGCAACG [U8G A14U G50A A57U G68C], the yeast fitness was not above 0.5.

As to GUUCCGUUGGCGUAAUGGUAACGCGUCUCCCUCCUAAGGAGAGGUCCGCGGGUUCGAGUCCCAUACGGAACG [A43G A45U U47C G63A], the yeast fitness is not above 0.5. Under GUUCCGUUGGCGUAAUGGUAACGCGUCUCCCACCUAAGGCGAAGACUGCGGGUUCGAGUCCCGUACGGCACG [U32A A40C A69C] stands 0.562; under GUUCCGUUGGCGUAAUGGUAACGCGCCUCGCUCCUAAGGAAAAGACUGCGGGUUCGAGUCCCGCACGGAACG [U26C C30G G41A U64C], not above 0.5.

Consider GUUCCGUUGGCGUAAUGGUAAAGCGUAUCCCUCCUAAGGAGAAGACUGCGGGUUCGAGUCCCGUACGGAACG [C22A C27A], for which the yeast fitness was 0.718. Under GUUCCGUUGGCGUAAUGGUAACGCGUCUCCCUCCUCAGGACAAGACUGCGGGUUCGAGUCUCGUACGGAACG [A36C G41C C61U] stands not above 0.5; under GUUCCGUUGGCGUAAUGGUAACGCGUCUCCCUCCUAAGGAGAAGACGGCGGGUUCGAGUCCGGUACGGUACG [U47G C62G A69U], 0.545. The result for GUUCCGUUGGCGUAAUGGUAACGCGUCUCCCUGUUAACGAGAAGACUGCGGGUUCGAGUCCCGUACGGAACG [C33G C34U G38C] reads not above 0.5; that for GUUCCAUUGGCGUAGUGGUAACGCGUCUCCCUCCUAAGGAGAAGACUGCGGGUUCGAGUCCCGUACGGAACG [G6A A15G], 0.712. The result for GUUACGUUGGCGUAAUGGUAAGGCGUCUCCCUCCUAUGGAGAAGACAGCGGGUUCGAGUCCUGUACGGAACG [C4A C22G A37U U47A C62U] reads not above 0.5; that for GUUCAGUUGGCGUAAUGGUAACGCGUCUCCCUCCUAAGGAGAUGACUGCGGGUUCGAGUCCCGUACGGAACG [C5A A43U], 0.783; that for GUUCCGUUGGCGUACUUGUAACGCGUCUCCCUCCUAAGGAGAAGAUUGCGGGUUCGAGUCCCGUACGGAACG [A15C G17U C46U], 0.633.

GUUCCGUUGGCGUAAUGGUAACGCGUCUCCCUCCUAAGGAGAAGACUGCAGGUUCAAGUCCCGUACGGCACG [G50A G56A A69C]: the yeast fitness is 0.706. Turning to GUUCCGUUGGCGUAAUGGUGACGCGUCUCCCUCCUAAGGAGAAGACUGCGGGUUCGAGUCCGGUACGGAACG [A20G C62G], the yeast fitness turned out to be 0.804. Under GUUCCGUUGGCGUAAUGGUAACGCGUCUCCCUCCUAGGGAGAAGCCUGCGGGUUCGAGUCUCGUACGGAACG [A37G A45C C61U] stands 0.579; under GUUCCGUUGGCGUAAUGGUAAGGCGUCUCCCUCCUAAGGAGAAGACUCCGGGUUCGAGUCCCGUACGGAACG [C22G G48C], 0.811. On to GUUCCGUUGGCGUAAUGGUAACGCGUCUCCCUCUUAAGGAGAAGACUGCGAGUUCGAGUCCCGUACGGAACG [C34U G51A], for which the yeast fitness was 0.547. Under GUUCCGUUGGCGUAAUGGUAACGCGUCUGCCUCCUAAGGAGAAGACUGCGGGUUCGAGUCCCGUACGGUACG [C29G A69U] stands 0.771; under GUUCCGUUGGCGUAAUGGUAACGCGCCUCACUCCUAAGGAGAAGACUGCGGGUUCGAGUCCCGUACGGAACG [U26C C30A], 0.815; under GUUCCGUUGGCAUAAUGGUAACGCGUCUCCCUCCUAAGGAGAAUACUGCGGGUUCGAGUCCCGUACGCAACG [G12A G44U G68C], not above 0.5. In the case of GUUCCGUUGGCGUAAUGGUAACGCGUCUCCGUGCUAAGGAGAAGACUGCGGGUUCGAGUCCCGUACGGAUCG [C31G C33G A70U], the yeast fitness was not above 0.5.

GUUCCAUUGGCGUAAUGGUUACGCGGCUCCCUCCUAAGGAGAAGACUGCGGGUUCGAGUCCUGUACGGAACG [G6A A20U U26G C62U]: the yeast fitness is not above 0.5.
